From ChEMBL document CHEMBL4602675, “The Marine Natural Product Manzamine A Inhibits Cervical Cancer by Targeting the SIX1 Protein” (J Nat Prod, 2020)
Active and inactive are the calls of the source. No cut-off for these calls is given here.

Experiments:
[1] = test system: HeLa; experiment: Antiproliferative activity against human HeLa cells assessed as reduction in cell viability after 48 hrs by CellTiter-Glo assay; type: functional, cell-based
How it was run: (§1)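 ATP-based luminescent viability readout. Cells were grown in DMEM with 10% FBS, 2 mM L-glutamine and penicillin-streptomycin at 37 °C, 5% CO2. 2 × 10^4 cells/well were seeded, then exposed the next day to 0–40 μM for 24, 48 or 72 h. % viability = 100 × treated/control. IC50 was fitted from a sigmoid dose-response curve. Run at least three times in quadruplicate; mean ± SEM.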

[2] = test system: C-33-A; experiment: Induction of apoptosis in human C33A cells assessed as early apoptotic cells at 4 uM after 24 hrs by Annexin V-FITC/PI double staining based flow cytometric analysis (reference value: 4.3%); type: functional
[3] = test system: C-33-A; experiment: Induction of apoptosis in human C33A cells assessed as necrotic cells at 4 uM after 48 hrs by Annexin V-FITC/PI double staining based flow cytometric analysis (reference value: 1.9%); type: functional
[4] = test system: Ca-Ski; experiment: Induction of apoptosis in human CaSki cells assessed as early apoptotic cells at 4 uM after 24 hrs by Annexin V-FITC/PI double staining based flow cytometric analysis (reference value: 12.2%); type: functional
[5] = test system: HeLa; experiment: Cell cycle arrest in human HeLa cells assessed as accumulation at G2/M phase at 4 uM after 24 hrs by propidium iodide staining based flow cytometric analysis (reference value: 16.4%); type: functional
How it was run: (§2)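 Cells in DMEM/10% FBS at 37 °C, 5% CO2 were given 4 μM for 24, 48 or 72 h, with DMSO as control. After trypsinization they were fixed in chilled 70% ethanol on ice for 30 min, treated with RNase A (1 mg/mL) for 30 min at room temperature, and stained with PI (20 μg/mL). At least 10 000 events were read by flow cytometry to give sub-G1, G0/G1, S and G2/M fractions; mean ± SEM.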

[6] = test system: Ca-Ski; experiment: Inhibition of colony formation in human CaSki cells at 2 to 4 uM afer 1 week by crystal violet staining based assay; type: functional, cell-based
How it was run: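 Cells were grown in DMEM with 10% FBS, seeded at 1 × 10^3 cells/ml in six-well plates, incubated overnight, then exposed to 2 or 4 μM at 37 °C under 5% CO2 for one week. Colonies were fixed with 4% paraformaldehyde, stained with 0.5% crystal violet and photographed.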

[7] = test system: C-33-A; experiment: Induction of apoptosis in human C33A cells assessed as late apoptotic cells at 4 uM after 48 hrs by Annexin V-FITC/PI double staining based flow cytometric analysis (reference value: 2.5%); type: functional
[8] = test system: Ca-Ski; experiment: Antiproliferative activity against human CaSki cells assessed as reduction in cell viability after 72 hrs by CellTiter-Glo assay; type: functional, cell-based; how it was run: as §1
[9] = test system: SiHa; experiment: Induction of apoptosis in human SiHa cells assessed as apoptotic cells at 4 uM after 48 hrs by Annexin V-FITC/PI double staining based flow cytometric analysis (reference value: 6.4%); type: functional
[10] = biological target: T1, Homeobox protein SIX1 (Homo sapiens) (UniProt Q15475); experiment: Inhibition of SIX1 in human SiHa cells at 2 to 4 uM after 48 hrs by Western blot analysis; type: cell-based
T1 sequence (whole entry): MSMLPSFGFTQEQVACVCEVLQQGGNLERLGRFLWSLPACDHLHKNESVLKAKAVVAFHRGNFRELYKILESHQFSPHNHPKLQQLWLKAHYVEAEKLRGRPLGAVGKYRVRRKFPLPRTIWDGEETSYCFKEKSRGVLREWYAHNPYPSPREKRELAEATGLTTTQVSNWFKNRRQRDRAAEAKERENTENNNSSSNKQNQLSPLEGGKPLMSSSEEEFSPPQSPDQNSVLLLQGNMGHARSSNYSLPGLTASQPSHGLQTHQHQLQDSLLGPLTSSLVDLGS
How it was run: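 SiHa cells in DMEM with 10% FBS were seeded at 1 × 10^6 per 100 mm dish and treated the next day at 2 or 4 μM for 48 h. Lysis was in RIPA buffer with protease inhibitors. Equal protein was run on SDS-PAGE and transferred to PVDF, blocked in 5% milk/TBST, probed with anti-SIX1 (1:500) then HRP secondary (1:2000), and detected by chemiluminescence.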

[11] = test system: HeLa; experiment: Induction of apoptosis in human HeLa cells assessed as apoptotic cells at 4 uM after 48 hrs by Annexin V-FITC/PI double staining based flow cytometric analysis (reference value: 19.3%); type: functional
[12] = test system: SiHa; experiment: Antiproliferative activity against human SiHa cells assessed as reduction in cell viability after 48 hrs by CellTiter-Glo assay; type: functional, cell-based; how it was run: as §1
[13] = biological target: Casein kinase II subunit alpha (Homo sapiens) (UniProt P68400); experiment: Inhibition of CK2alpha in human C33A cells at 2 to 4 uM after 48 hrs by Western blot analysis; type: cell-based; conditions: C-33-A
Casein kinase II subunit alpha (Homo sapiens), sequence (P68400 whole entry, looked up): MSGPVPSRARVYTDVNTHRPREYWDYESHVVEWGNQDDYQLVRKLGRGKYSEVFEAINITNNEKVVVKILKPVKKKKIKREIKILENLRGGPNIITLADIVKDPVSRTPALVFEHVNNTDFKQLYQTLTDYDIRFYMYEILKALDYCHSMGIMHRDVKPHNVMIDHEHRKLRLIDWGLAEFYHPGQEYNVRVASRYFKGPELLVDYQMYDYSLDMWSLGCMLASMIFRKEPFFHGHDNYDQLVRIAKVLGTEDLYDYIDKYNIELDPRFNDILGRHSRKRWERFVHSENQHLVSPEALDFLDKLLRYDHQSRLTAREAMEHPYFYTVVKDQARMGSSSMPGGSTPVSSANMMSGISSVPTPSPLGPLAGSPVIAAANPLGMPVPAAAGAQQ
How it was run: (§3)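 Cells were seeded at 1 × 10^6 per 100 mm dish and treated next day with 2 or 4 μM for 48 h. They were trypsinised, PBS-washed and lysed in RIPA with protease inhibitors. Equal protein was run on SDS-PAGE and transferred to PVDF. Primary antibodies were used at 1:500, with BSA 3% for blocking and antibodies for CK2α, Rb and pRb, otherwise 5% milk in TBST. HRP secondary at 1:2000, chemiluminescence detection.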

[14] = test system: C-33-A; experiment: Cell cycle arrest in human C33A cells assessed as accumulation at G2/M phase at 4 uM after 48 hrs by propidium iodide staining based flow cytometric analysis (reference value: 26.7%); type: functional; how it was run: as §2
[15] = test system: Ca-Ski; experiment: Induction of apoptosis in human CaSki cells assessed as early apoptotic cells at 4 uM after 48 hrs by Annexin V-FITC/PI double staining based flow cytometric analysis (reference value: 4.4%); type: functional
[16] = biological target: T1, Homeobox protein SIX1 (Homo sapiens); experiment: Potency index, ratio for inhibition activity of apigenin to test compound for inhibition of SIX1 in human CaSki cells after 48 hrs by Western blot analysis; type: cell-based; conditions: Ca-Ski
How it was run: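 Cells plated at 1 × 10^6 per 100 mm dish and treated next day for 48 h with test compound (2 or 4 μM) or apigenin (10, 20 or 40 μM). RIPA lysates with protease inhibitors; equal protein loaded for SDS-PAGE, then PVDF transfer. Blocked in 5% milk/TBST (3% BSA for CK2α); anti-SIX1 or anti-CK2α 1:500, HRP secondary 1:2000; chemiluminescent detection.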

[17] = test system: SiHa; experiment: Cell cycle arrest in human SiHa cells assessed as accumulation at G0/G1 phase at 4 uM after 48 hrs by propidium iodide staining based flow cytometric analysis (reference value: 72.7%); type: functional; how it was run: as §2
[18] = test system: HeLa; experiment: Antiproliferative activity against human HeLa cells assessed as reduction in cell viability after 72 hrs by CellTiter-Glo assay; type: functional, cell-based; how it was run: as §1
[19] = biological target: Protein E6 (human papillomavirus 18) (UniProt P06463); experiment: Inhibition of Human papillomavirus type18 derived E6 in human HeLa cells assessed as increase in p53 protein expression at 2 to 4 uM after 48 hrs by Western blot analysis; type: cell-based; how it was run: as §3
Protein E6 (human papillomavirus 18), sequence (P06463 whole entry): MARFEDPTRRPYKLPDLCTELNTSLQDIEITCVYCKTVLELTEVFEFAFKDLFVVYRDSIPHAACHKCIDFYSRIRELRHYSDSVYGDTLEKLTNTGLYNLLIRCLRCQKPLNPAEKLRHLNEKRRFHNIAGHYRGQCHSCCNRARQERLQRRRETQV

[20] = biological target: Casein kinase II subunit alpha (Homo sapiens) (UniProt P68400); experiment: Inhibition of CK2alpha in human HeLa cells at 2 to 4 uM after 48 hrs by Western blot analysis; type: cell-based; how it was run: as §3

O[C@]12C=C(c3nccc4c3[nH]c3ccccc34)[C@@H]3CCN(CCCC/C=C\CC1)C[C@@]31C[C@@H]3/C=C\CCCCN3[C@H]12 [MANZAMINE A]
IC50 [1]: 4 µM | Activity [2]: 17.4% | Activity [3]: 11.1% | Activity [4]: 16.9% | Activity [5]: 13.8% | inhibition [6]: Active | Activity [7]: 15.7% | IC50 [8]: 9.4 µM | Activity [9]: 33.6% | inhibition [10]: Active | Activity [11]: 75.9% | IC50 [12]: 9.9 µM | inhibition [13]: Active | Activity [14]: 18.3% | Activity [15]: 13.4% | Ratio [16]: 10 | Activity [17]: 86.4% | IC50 [18]: 5.3 µM | inhibition [19]: Active | inhibition [20]: Active
